What is called IC50 is the point on the concentration scale where inhibition reaches its midpoint.

Structures are written as SMILES.

The results in this text go back to ChEMBL document CHEMBL1152617, “Synthesis of 2- and 17-substituted estrone analogs and their antiproliferative structure-activity relationships compared to 2-methoxyestradiol” (Bioorg Med Chem, 2009).

A short description of series [1]: Antiproliferative activity against human U87MG cells by Brdu incorporation assay. The format is functional, cell-based, U-87MG ATCC. The conditions noted are these: U-87 MG. An outline of the steps:
(§1)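 Cells were grown in DMEM with 10% FBS, 2 mM L-glutamine and penicillin/streptomycin. They were seeded at 2000 cells/well, attached overnight, then exposed to increasing compound concentrations for 48 h. DNA synthesis was read by a colorimetric BrdU ELISA. Each condition was run in triplicate, with at least two experiments, reported as the mean ± SD of independent experiments.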

The test system of series [2] is PC-3. In words: Antiproliferative activity against human PC3 cells by Brdu incorporation assay. The format is functional, cell-based. An outline of the steps:
as §1

Series [3] deals with HUVEC. Put plainly: Antiangiogenic activity against HUVECs by Brdu incorporation assay. The conditions noted are these: Homo sapiens. The format is functional, cell-based. In short, it runs like this: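 After overnight attachment they were washed with PBS and held 24 h without growth factor (EBM, 2% FBS). They were then given increasing drug concentrations in EBM with 2% FBS plus 10 ng/mL bFGF for 48 h at 37 °C. Proliferation was read by BrdU ELISA.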

Series [4] concerns MCF7. In words: Estrogenic activity in human MCF7 cells assessed as stimulation of cell proliferation relative to 2-methoxyestradiol. In kind it is functional. In short, it runs like this:
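MCF-7 were kept in DMEM/F12 with 10% FBS, seeded at 20–30,000 cells/well, adhered overnight and counted. After a PBS wash they were starved 3 days in phenol red-free IMEM with 2% charcoal-dextran-stripped FBS. Increasing concentrations were given, with medium renewed every 2–3 days. Cells were Coulter-counted after 8 or 10 days, in triplicate, and expressed as stimulation index relative to 2ME2 (1.00).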

Series [5] deals with MDA-MB-231 (Homo sapiens). In words: Antiproliferative activity against human MDA-MB-231 cells by Brdu incorporation assay.
A short description of series [6]: Metabolic stability in human liver microsomes assessed as compound remaining at 5 uM after 15 mins by LCMS analysis relative to 0 mins. In kind it is ADME, Microsome. The conditions noted are these: read-out: Stability. In short, it runs like this: (§2)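 Human liver microsomes were incubated in 50 mM tris pH 7.5 with 10 mM MgCl2, 2 mM UDPGA, 25 µg alamethicin/mg microsomal protein and 5 µM compound. Aliquots at 0, 15, 30 and 60 min were quenched in acetonitrile with internal standard. Samples were analysed by C18 LCMS in negative ion mode as % remaining versus 0 min. Controls were BSA without microsomes, and incubations lacking UDPGA.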
(Liver microsomes are a subcellular fraction often used to study metabolism.)

Series [7] is described as follows: Metabolic stability in human liver microsomes assessed as compound remaining at 5 uM after 30 mins by LCMS analysis relative to 0 mins. The following applies: read-out: Stability. In kind it is ADME, Microsome. An outline of the steps: as §2
Series [8] is described as follows: Metabolic stability in human liver microsomes assessed as compound remaining at 5 uM after 60 mins by LCMS analysis relative to 0 mins. The format is ADME, Microsome. The following applies: read-out: Stability. In short, it runs like this: as §2

Take `C[C@@]12CCC[C@H]1[C@@H]1CCc3cc(O)c(N)cc3[C@H]1CC2`: the IC50 in series [1] was over 100 µM; in series [2] it was over 80 µM; in series [3], 60.1 µM; in series [5] it was over 100 µM. For the same compound, in series [4], the “fold change (FC)” value came to 1.49.

On to `C[C@@]12CCC[C@H]1[C@@H]1CCc3cc(O)c(NC=O)cc3[C@H]1CC2`, for which the IC50 worked out at 42.9 µM in series [1], 26 µM in series [2], 6.8 µM in series [3] and 24.6 µM in series [5]. The “fold change (FC)” value in series [4] worked out at 1.71. Further, the remaining at 0.25 h, 5 µM in series [6] is 101%. Further, the remaining at 0.5 h, 5 µM in series [7] amounted to 86%. In addition, the remaining at 1 h, 5 µM in series [8] stood at 68%.

`CCC[C@H]1CC[C@H]2[C@@H]3CCc4cc(O)c(OC)cc4[C@H]3CC[C@]12C`: the half-inhibitory concentration (IC50) in series [1] was 87.9 µM; in series [2], 85.4 µM; in series [3], 40.8 µM; in series [5] it was 95.3 µM. Also, the “fold change (FC)” value in series [4] came to 0.69.

With `COc1cc2c(cc1O)CC[C@@H]1[C@@H]2CC[C@]2(C)[C@@H](N)CC[C@@H]12`, the half-maximal inhibitory concentration (IC50) in series [1] worked out at 19 µM; in series [2], 13.8 µM; in series [3], 13.4 µM; in series [5], 9.77 µM. For the same compound, the “fold change (FC)” value in series [4] is given as 0.19. The remaining at 0.25 h, 5 µM in series [6] is 32%. Besides, the remaining at 0.5 h, 5 µM in series [7] is 30%. For the same compound, in series [8], the remaining at 1 h, 5 µM stood at 9%.

In the case of `CCCC[C@H]1CC[C@H]2[C@@H]3CCc4cc(O)c(OC)cc4[C@H]3CC[C@]12C`, the 50% inhibitory concentration (IC50) amounted to 21.1 µM in series [1], 28.8 µM in series [2], 12.6 µM in series [3] and 33.5 µM in series [5]. Besides, in series [4], the “fold change (FC)” value is 0.59.

For `COc1cc2c(cc1O)CC[C@@H]1[C@@H]2CC[C@]2(C)C=CC[C@@H]12`, the half-inhibitory concentration (IC50) in series [1] came to 0.88 µM; in series [2], 0.62 µM; in series [3], 0.71 µM; in series [5], 0.73 µM. In addition, in series [4], the “fold change (FC)” value is given as 0.3.

Take `C=C1CC[C@H]2[C@@H]3CCc4cc(O)c(OC)cc4[C@H]3CC[C@]12C`: the values for the 50% inhibitory concentration (IC50) in series [3] and in series [5] were 0.19 µM and 0.24 µM, respectively. For the same compound, in series [4], the “fold change (FC)” value was 0.89. Also, in series [6], the remaining at 0.25 h, 5 µM worked out at 76%. Also, the remaining at 0.5 h, 5 µM in series [7] was found to be 67%. Also, the remaining at 1 h, 5 µM in series [8] was 5.8%.

For the compound `CCC=C1CC[C@H]2[C@@H]3CCc4cc(O)c(OC)cc4[C@H]3CC[C@]12C`, the concentration for half-maximal inhibition (IC50) in series [3] was found to be 3.23 µM; in series [5], 7.89 µM. In series [4], the “fold change (FC)” value worked out at 0.47.

Turning to `CC[C@H]1CC[C@H]2[C@@H]3CCc4cc(O)c(OC)cc4[C@H]3CC[C@]12C`, the IC50 came out at 12.8 µM in series [1], 8.7 µM in series [2], 3.63 µM in series [3] and 48.1 µM in series [5]. Further, the “fold change (FC)” value in series [4] is recorded as 0.49. In series [6], the remaining at 0.25 h, 5 µM is 91%. Moreover, the remaining at 0.5 h, 5 µM in series [7] came out at 76%. Further, the remaining at 1 h, 5 µM in series [8] amounted to 72%.

`COc1cc2c(cc1O)CC[C@@H]1[C@@H]2CC[C@]2(C)/C(=N/NS(=O)(=O)c3ccc(C)cc3)CC[C@@H]12`: the half-inhibitory concentration (IC50) in series [1] came to 27.3 µM; in series [2], 27.2 µM; in series [3], 7.95 µM; in series [5] it was 72.5 µM. In series [4], the “fold change (FC)” value is 0.43.

Take `C[C@@]12CCC[C@H]1[C@@H]1CCc3cc(O)c(N=[N+]=[N-])cc3[C@H]1CC2`: the results for the IC50 in series [3] and in series [5] were 2.83 µM and 7.12 µM, respectively. Moreover, in series [4], the “fold change (FC)” value stood at 2.04.

Consider `CC=C1CC[C@H]2[C@@H]3CCc4cc(O)c(OC)cc4[C@H]3CC[C@]12C`, for which the results for the concentration for half-maximal inhibition (IC50) in series [3] and in series [5] were 0.26 µM and 0.58 µM, respectively. The “fold change (FC)” value in series [4] is listed as 0.89. For the same compound, in series [6], the remaining at 0.25 h, 5 µM turned out to be 75%. For the same compound, the remaining at 0.5 h, 5 µM in series [7] came to 75%. Also, the remaining at 1 h, 5 µM in series [8] stood at 0.8%.

`CNc1cc2c(cc1O)CC[C@@H]1[C@@H]2CC[C@]2(C)CCC[C@@H]12`: the IC50 worked out at 22.3 µM in series [1], 22.8 µM in series [2], 4.11 µM in series [3] and 26.8 µM in series [5]. Besides, the “fold change (FC)” value in series [4] came to 1.22.

`COc1cc2c(cc1O)CC[C@@H]1[C@@H]2CC[C@]2(C)CCC[C@@H]12`: the half-maximal inhibitory concentration (IC50) in series [1] came out at 7.59 µM; in series [2], 8.49 µM; in series [3], 1.32 µM; in series [5] it was 2.2 µM. Moreover, the “fold change (FC)” value in series [4] is recorded as 0.24. In addition, the remaining at 0.25 h, 5 µM in series [6] came to 94%. Also, the remaining at 0.5 h, 5 µM in series [7] worked out at 101%. Moreover, the remaining at 1 h, 5 µM in series [8] amounted to 117%.

Take `COc1cc2c(cc1O)CC[C@@H]1[C@@H]2CC[C@]2(C)/C(=N/O)CC[C@@H]12`: the IC50 in series [1] was 9.4 µM; in series [2] it was 8.11 µM; in series [3] it was 4.27 µM; in series [5], 8.68 µM. The “fold change (FC)” value in series [4] is recorded as 1.22.

With `COc1cc2c(cc1O)CC[C@@H]1[C@@H]2CC[C@]2(C)[C@@H](O)CC[C@@H]12` [2-METHOXYESTRADIOL], the IC50 in series [1] came out at 8.54 µM; in series [2], 2.65 µM; in series [5], 1 µM. In series [6], the remaining at 0.25 h, 5 µM turned out to be 58%. The remaining at 0.5 h, 5 µM in series [7] turned out to be 29%. In series [8], the remaining at 1 h, 5 µM stood at 9.4%.

Turning to `COc1cc2c(cc1O)CC[C@@H]1[C@@H]2CC[C@]2(C)[C@@H](C)CC[C@@H]12`, the half-maximal inhibitory concentration (IC50) in series [1] was found to be 9.39 µM; in series [2] it was 6.46 µM; in series [3], 2.4 µM; in series [5], 3.33 µM. Also, the “fold change (FC)” value in series [4] is recorded as 0.89. Moreover, the remaining at 0.25 h, 5 µM in series [6] is 67%. Further, the remaining at 0.5 h, 5 µM in series [7] worked out at 57%. In addition, the remaining at 1 h, 5 µM in series [8] was 47%.

Turning to `C[C@@]12CCC[C@H]1[C@@H]1CCc3cc(O)ccc3[C@H]1CC2`, the IC50 turned out to be 22.1 µM in series [1], 22 µM in series [2], 8.22 µM in series [3] and 41.3 µM in series [5]. The “fold change (FC)” value in series [4] stood at 1.91.

`CN(C)c1cc2c(cc1O)CC[C@@H]1[C@@H]2CC[C@]2(C)CCC[C@@H]12.Cl`: the IC50 in series [1] worked out at 34.2 µM; in series [2] it was 26 µM; in series [3] it was 7.43 µM; in series [5] it was 39.3 µM. Further, in series [4], the “fold change (FC)” value worked out at 2.17.

As to `COc1cc2c(cc1O)CC[C@@H]1[C@@H]2CC[C@]2(C)C(C(N)=O)CC[C@@H]12` (stereo not given in full), the IC50 worked out at 11.2 µM in series [1], 21.5 µM in series [2], 4.55 µM in series [3] and 2.51 µM in series [5].

With `COc1cc2c(cc1O)CC[C@@H]1[C@@H]2CC[C@]2(C)C(C(=O)O)CC[C@@H]12` (stereo not given in full), the 50% inhibitory concentration (IC50) in series [1] is over 100 µM; in series [2], over 100 µM; in series [3], 35.9 µM; in series [5], over 100 µM.

For the compound `COc1cc2c(cc1O)CC[C@@H]1[C@@H]2CC[C@]2(C)[C@@H](NC(C)C)CC[C@@H]12`, the half-maximal inhibitory concentration (IC50) in series [1] was determined as 49.2 µM; in series [2] it was 23.4 µM; in series [3], 18.8 µM; in series [5], 17.8 µM. The “fold change (FC)” value in series [4] was 0.11.

Regarding `CCCC=C1CC[C@H]2[C@@H]3CCc4cc(O)c(OC)cc4[C@H]3CC[C@]12C`, the concentration for half-maximal inhibition (IC50) worked out at 3.47 µM in series [3] and 14 µM in series [5]. Also, in series [4], the “fold change (FC)” value is listed as 0.51.
